In assay [1] the test system is RT-4. Briefly: Growth inhibition of human RT4 cells at 20 uM after 96 hrs by crystal violet staining. As to conditions: RT-4, 96 h, read-out: GI. The class given is functional. In short, it runs like this: (§1)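 This was a single-concentration screen. Actively dividing cells had 96 h continuous exposure to compound diluted 1000-fold from a DMSO solution into medium. Cells were fixed with glutaraldehyde and stained with crystal violet. Bound dye was redissolved in 70% ethanol and read at OD 570 nm. Growth inhibition was expressed against untreated controls.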

The subject of assay [2] is 5637. Briefly: Growth inhibition of human 5637 cells at 20 uM after 96 hrs by crystal violet staining. The class given is functional. The conditions noted are these: Homo sapiens, 5637, 96 h; read-out: GI. A digest of the protocol: as §1
A short description of assay [3]: Growth inhibition of human LCLC-103H cells at 20 uM after 96 hrs by crystal violet staining. The class given is functional. The conditions noted are these: read-out: GI. In short, it runs like this:
as §1

Assay [4] has as its system DAN-G. The assay is described as follows: Growth inhibition of human DAN-G cells at 20 uM after 96 hrs by crystal violet staining. The class given is functional. As to conditions: read-out: GI. A digest of the protocol: as §1
Assay [5] relates to A-427. The assay is described as follows: Growth inhibition of human A427 cells at 20 uM after 96 hrs by crystal violet staining. The class given is functional. As to conditions: A-427, 96 h, read-out: GI. A digest of the protocol:
as §1

The subject of assay [6] is MCF7. Briefly: Growth inhibition of human MCF7 cells at 20 uM after 96 hrs by crystal violet staining. The class given is functional. As to conditions: MCF7, 96 h, read-out: GI. A digest of the protocol:
as §1

The subject of assay [7] is 5637. The assay is described as follows: Cytotoxicity against human 5637 cells after 96 hrs by crystal violet staining. The conditions noted are these: Homo sapiens, 5637, 96 h. The class given is functional, cell-based. In short, it runs like this: (§2)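 Compounds were held as 20 mM DMSO stocks at -20 °C and serially diluted in DMSO to working solutions of 20, 10, 5.0, 2.50, 1.25 and […]. Five of these were diluted 1000-fold into medium, with DMSO-only controls. Dividing cells had 96 h continuous exposure, then glutaraldehyde fixation and crystal violet staining. Dye was redissolved in 70% ethanol and read at OD 570 nm. IC50 came from linear regression of log dose–response curves.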

Assay [8] concerns DAN-G. Briefly: Cytotoxicity against human DAN-G cells after 96 hrs by crystal violet staining. The class given is functional, cell-based. In short, it runs like this: as §2
A short description of assay [9]: Cytotoxicity against human LCLC-103H cells after 96 hrs by crystal violet staining. The class given is functional, cell-based. A digest of the protocol:
as §2

Assay [10] concerns A-427. The assay is described as follows: Cytotoxicity against human A427 cells after 96 hrs by crystal violet staining. The conditions noted are these: A-427, 96 h. The class given is functional, cell-based. In short, it runs like this: as §2
The test system of assay [11] is MCF7. Briefly: Cytotoxicity against human MCF7 cells after 96 hrs by crystal violet staining. The class given is functional, cell-based. The conditions noted are these: MCF7, 96 h. In short, it runs like this: as §2
Assay [12] deals with RT-4. Briefly: Cytotoxicity against human RT4 cells after 96 hrs by crystal violet staining. The class given is functional, cell-based. As to conditions: RT-4, 96 h. A digest of the protocol: as §2

The IC50 is the point on the concentration scale where inhibition reaches its midpoint. The low end stands for higher potency, the high end for lower potency. As to `CN(C)c1cc(N)c2c3c(sc2n1)CCCC3`, the inhibition of growth at 20 µM (in the assay with RT-4 [1]; in the assay with 5637 [2]; in assay [3]; in the assay on DAN-G [4]; in the assay on A-427 [5]; in the assay with MCF7 [6]) was under 50% each time. Also, the half-maximal inhibitory concentration (IC50) (with 5637 [7]; in the assay with DAN-G [8]; in [9]; with A-427 [10]; with MCF7 [11]; with RT-4 [12]) was over 20 µM throughout.

In the case of `Nc1cc(N2CCCC2)nc2sc(-c3ccccc3)c(-c3ccccc3)c12`, the inhibition of growth at 20 µM in the assay on RT-4 [1] was under 50%. Moreover, the IC50 was 8.18 µM with 5637 [7]; 8.17 µM in the assay on DAN-G [8]; 9.79 µM in [9]; 8.76 µM in the assay on A-427 [10]; 13.7 µM with MCF7 [11]; over 20 µM in the assay with RT-4 [12].

Regarding `Cc1oc2nc(N3CCCC3)cc(N)c2c1C`, the inhibition of growth at 20 µM (in the assay with RT-4 [1]; in the assay with 5637 [2]; in assay [3]; with DAN-G [4]; in the assay on A-427 [5]; in the assay with MCF7 [6]) was under 50% in each case. For the same molecule, the IC50 (in the assay on 5637 [7]; with DAN-G [8]; in assay [9]; with A-427 [10]; in the assay with MCF7 [11]; with RT-4 [12]) was over 20 µM each time.

For `CN(C)c1cc(N)c2c3ccccc3n(C)c2n1`, the inhibition of growth at 20 µM (in the assay on RT-4 [1]; with 5637 [2]; in assay [3]; in the assay with DAN-G [4]; in the assay on A-427 [5]; in the assay on MCF7 [6]) was under 50% in each case. For the same molecule, the half-inhibitory concentration (IC50) (in the assay on 5637 [7]; in the assay on DAN-G [8]; in assay [9]; in the assay with A-427 [10]; with MCF7 [11]; in the assay with RT-4 [12]) was over 20 µM in each case.

Regarding `COc1ccc(Cn2c3nc(N(C)C)cc(N)c3c3ccc4ccccc4c32)cc1`, the inhibition of growth at 20 µM (in the assay on RT-4 [1]; in the assay with 5637 [2]; in assay [3]; with DAN-G [4]; in the assay on A-427 [5]; in the assay with MCF7 [6]) was under 50% in each case. The IC50 (in the assay with 5637 [7]; in the assay with DAN-G [8]; in [9]; with A-427 [10]; with MCF7 [11]; in the assay on RT-4 [12]) was over 20 µM each time.

Regarding `Cc1nc2nc(N(C)C)cc(N)c2cc1-c1ccccc1`, the inhibition of growth at 20 µM (in the assay with RT-4 [1]; in the assay with 5637 [2]; in assay [3]; in the assay with DAN-G [4]; in the assay on MCF7 [6]) was under 50% throughout. In addition, the IC50 (with 5637 [7]; in the assay on DAN-G [8]; in [9]; with MCF7 [11]; in the assay with RT-4 [12]) was over 20 µM in each case.

In the case of `Cc1oc2nc(N(C)C)cc(N)c2c1C`, the inhibition of growth at 20 µM (with RT-4 [1]; with 5637 [2]; in assay [3]; in the assay on DAN-G [4]; in the assay on A-427 [5]; in the assay on MCF7 [6]) was under 50% throughout. Besides, the IC50 (with 5637 [7]; in the assay with DAN-G [8]; in [9]; in the assay with A-427 [10]; in the assay with MCF7 [11]; with RT-4 [12]) was over 20 µM each time.

As to `CN(C)c1cc(N)c2c(n1)[nH]c1ccccc12`, the inhibition of growth at 20 µM (in the assay on RT-4 [1]; with 5637 [2]; in [3]; in the assay on DAN-G [4]; in the assay on A-427 [5]; with MCF7 [6]) was under 50% throughout. The half-inhibitory concentration (IC50) (in the assay on 5637 [7]; with DAN-G [8]; in [9]; in the assay with A-427 [10]; in the assay on MCF7 [11]; with RT-4 [12]) was over 20 µM each time.

`CN(C)c1cc(N)c2c3ccc4ccccc4c3n(C)c2n1`: the inhibition of growth at 20 µM (with 5637 [2]; in [3]; with DAN-G [4]) was under 50% in each case. Besides, the IC50 in the assay with 5637 [7] is over 20 µM; in the assay on DAN-G [8], over 20 µM; in assay [9], over 20 µM; with A-427 [10] it was 14.3 µM; in the assay on MCF7 [11] it was 21.3 µM; in the assay on RT-4 [12], 12.9 µM.

As for `CN(C)c1cc(N)c2c(-c3ccccc3)c(-c3ccccc3)n(Cc3ccccc3)c2n1`, the inhibition of growth at 20 µM (with RT-4 [1]; in the assay with 5637 [2]; in [3]; in the assay on DAN-G [4]; in the assay on MCF7 [6]) was under 50% each time. In addition, the half-inhibitory concentration (IC50) (in the assay on 5637 [7]; with DAN-G [8]; in assay [9]; with MCF7 [11]; in the assay on RT-4 [12]) was over 20 µM each time.

`COc1ccc(Cn2c3ccccc3c3c(N)cc(N(C)C)nc32)cc1`: the inhibition of growth at 20 µM (with 5637 [2]; in assay [3]; in the assay on DAN-G [4]; in the assay with A-427 [5]; with MCF7 [6]) was under 50% each time. Moreover, the IC50 (with 5637 [7]; with DAN-G [8]; in assay [9]; in the assay with A-427 [10]; in the assay on MCF7 [11]) was over 20 µM each time.

Turning to `CCOC(OCC)n1c2ccccc2c2c(N)cc(N(C)C)nc21`, the inhibition of growth at 20 µM (with RT-4 [1]; with 5637 [2]; in [3]; in the assay on DAN-G [4]; in the assay on A-427 [5]; with MCF7 [6]) was under 50% in each case. For the same molecule, the concentration for half-maximal inhibition (IC50) (in the assay with 5637 [7]; with DAN-G [8]; in [9]; with A-427 [10]; with MCF7 [11]; in the assay on RT-4 [12]) was over 20 µM each time.

Regarding `CN(C)c1cc(N)c2c(-c3ccccc3)c(-c3ccccc3)oc2n1`, the inhibition of growth at 20 µM (in the assay with RT-4 [1]; in assay [3]; in the assay with DAN-G [4]) was under 50% in each case. Also, the concentration for half-maximal inhibition (IC50) in the assay with 5637 [7] is 14.9 µM; with DAN-G [8], over 20 µM; in assay [9], over 20 µM; in the assay on A-427 [10], 14.6 µM; in the assay with MCF7 [11] it was 18.8 µM; in the assay on RT-4 [12], over 20 µM.
